Tested on: MS2 coat protein
Experiment: apparent Kd, MS2 coat protein; higher = weaker binding; RNA-MaP array; FMN 200 µM where present
Procedure, shortened: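 On Illumina sequencing-chip clusters, designs were transcribed by stalled E. coli RNA polymerase and titrated with SNAP-549-labelled MS2 coat protein (0.7 or 1.5 nM, doubling to 3 µM), without and then with constant ligand, in 100 mM Tris-HCl pH 7.5, 80 mM KCl, 4 mM MgCl2, BSA, DTT, yeast tRNA and Tween-20. Apparent Kd is the median of filtered per-cluster curve fits to green signal normalised to red-channel RNA signal and control-cluster median Fmax.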

[1] = designed as: OFF switch for flavin mononucleotide, no ligand
[2] = ligand present: flavin mononucleotide, designed as: OFF switch for flavin mononucleotide
[3] = designed as: ON switch for flavin mononucleotide, no ligand
[4] = ligand present: flavin mononucleotide, designed as: ON switch for flavin mononucleotide

Sequence | apparent Kd [1] [nM] | apparent Kd [2] [nM] | apparent Kd [3] [nM] | apparent Kd [4] [nM]
UUGGUACAAGGAUAUACAUGAGGAUCACCCAUGUUUGGCAUCGCGCGUAUCUCUUCAGGUAGAAGGUGUGUUGA | 22.3 | 26.5 |  | 
UGAUAGGACAGAGGAUAUACGUGCUAGAGAUACUAGCAAAUAAUCCUUACAUGAGGAUCACCCAUGUAGAAGGCUGUCCUAUCU | 19.3 | 47.4 |  | 
UUAAUGUGAGGAUAUCAGGUGUGCUAGCGUACUGGUACAUCUGAGAAGGCACAUGAGGAUCACCCAUGUUCCUG | 22.1 | 77.6 |  | 
AGCUGGUGACAGCAUCGAGCUAAACAUGAGGAUCACCCAUGUAGAAGGCUGUACGGUUACCGUACAGAGGAUAUACAAAGCUCG | 6.06 | 7.17 |  | 
AGUGUGUGGCAGGAUAUUCUGGUCGUGAGUCGGGAAGAAGGGUCUACAUGAGGAUCACCCAUGUGAGCGGUUGA | 99.4 | 258 |  | 
AUCAGCUCGUCAGGAUAUACGCCACUGCGUCAGCAGUGUGGUAAGAUCACAUGAGGAUCACCCAUGUAGAAGGGACGAGCUGAU | 10.9 | 147 |  | 
UAUUUUUAUGUAAGGAUAUGGGUUUGGUUGCGGGCUUAGAAGGUACAUGAGGAUCACCCAUGUAUUUUGUGCAU | 32.8 | 35.3 |  | 
GGUUUUUCUGAGGAUAUUGCAUCACCCGAUUUAUAAGAAGGCAGAACAUGAGGAUCACCCAUGUGGGUUUCUAG | 19.4 | 24.8 |  | 
UUGGACGUCGUAGGAUAUGUAGGAUAUUCGUACAUGAGGAUCACCCAUGUUGACAUGGAAGAAGGACAGAAGGACGAUGUCCAU |  |  | 12.2 | 4.55
GGGUGACAUGAGGAUCACCCAUGUCAGGAUAUGCGCGCGCGCGCGAAAGUGUGUGUGUGUAGAAGGGACUGCCC | 49.6 | 81.2 |  | 
AAUGGGCAGCAGAAGGCAUGUCAAUGGACAUGAGGAUCACCCAUGUAGUAUAGCCGAAAGGCACAUGAGGAUAUGCUGCCCUAA |  |  | 47.2 | 6.74
CAACCAGUGAAGGAUAUCAUCGAGGCUCGGCAUUGAGAAGGUUACACAUGAGGAUCACCCAUGUGGUUUCGUUC | 14.5 | 14.7 |  | 
AGUAACAGAGGAUAUACUAUUUUAUGUGUUUAUUAUUUUGAACAUGAGGAUCACCCAUGUAGAAGGCUGAAUAA | 27 | 30.1 |  | 
GCCGAAGGAGGAUAUACACCCGGUGGCAAAACGCCGGCUCGACAUGAGGAUCACCCAUGUAGAAGGCCUGUGGU | 16.4 | 18 |  | 
UGUCGGAGCAGAGGAUAUUACAUGAGGAUCACCCAUGUAGGAACCAAUAGCUGGAAACAGCAAUGUAAGAAGGCUGCUCCGACA | 19.6 | 267 |  | 
UGCUACGUUUCGUAGCAGCUAGGUGAGGAUAUUCAAUUUUUCACAUGAGGAUCACCCAUGUAUGUGAAGAAGGCGCCUAGAAAC |  |  | 11.6 | 4.61
UUACUACAUGAGGAUCACCCAUGUCAGGAUAUUGUAUAUACCUUGGAAUACGUGUCUACAAGAAGGGACUAUAU | 23.7 | 22.5 |  | 
CGAUUGUAUAGAGGAUAUGUUAUACAUGAGGAUCACCCAUGUGAGGUGGAAAUAUUUAAUUACAUACAGAAGGCUAUACAAUCG | 231 | 237 |  | 
UUGGACGUCGUAGGAUAUGUAGGAUAUUCCUACAUGAGGAUCACCCAUGUUGACAUGGAAGAAGGAGAGAAGGACGAUGUCCAU |  |  | 308 | 354
UUUGUGUAAGGAUAUCACUACCGGGUCCGGACGCCCGCAGAUGAGAAGGUACAUGAGGAUCACCCAUGUCCCUA | 19.7 | 26.4 |  | 
GACAUGAGGAUCACCCAUGUCCAUGCAAAAGUAGUUGAGACCAGAAGGACCGUGCGGAGUGCAGGGUAGGAUAUGGAGCCCUCA |  |  | 28.2 | 7.34
UCCUGACCGAGAGAUAGGAGUAGUAGAAGGCGACCGGUGCCAGAUGACAUGAGGAUCACCCAUGUCGAGGAUAUACUACAGAAU | 6.99 | 9.63 |  | 
UUGUUAGCAGGAUAUAUCCACGACCACAUGAGGAUCACCCAUGUGGCCGCUUGAGGUUGUAUAGAAGGGCUUUGUU | 13.8 | 14.3 |  | 
GUGGUCAGACAUGAGGAUCACCCAUGUGGAAUAAAUAACGUCAAGGAUAUUCAAUAUAGGAUAUAGAAGAAGGUGAGAUUGGUG |  |  | 153 | 177

Sequence | apparent Kd [1] [nM] | apparent Kd [2] [nM] | apparent Kd [3] [nM] | apparent Kd [4] [nM]
CGCACUGAUAGAGGAUAUGUUUAACAUGAGGAUCACCCAUGUGUACAAGUAUCAAUAUUUAUCAAACAGAAGGCUAUUAGUGCG | 4.84 | 3.88 |  | 
CUAUAUAAUACCUCAUGUACAUGAGGAUCACCCAUGUUAACUAAGGAUAUAUAUAUAUUAAUAAUGUAGAAGGUAGUACUAUUU | 16 | 11.8 |  | 
GGUGCACGCACAGGAUAUCCGGCGGAGCUCGUCGGAGAAGGGUGACAUGAGGAUCACCCAUGUACGUGCAACCCAGUUUGAGAG |  |  | 45.2 | 30.7
GCUGGUCGAGGAUAUACAUGACGUGCUUCGGCACGAGGUCUACAUGAGGAUCACCCAUGUAGAAGGCGACCAGC | 30.8 | 225 |  | 
CAACUCGGAGGAUAUAGCUGUUCUAACAUGAGGAUCACCCAUGUGCAGUUCCUUGUUAGGCUAGAAGGCCGGUAUA | 40.6 | 99.1 |  | 
UGGUACAUGGGAGGAUAUCAUGUGAGAACAUGAGGAUCACCCAUGUCGAUGGAGACAUCGGAGAUUGAGAAGGCCCAUGUACCU |  |  | 1210 | 63.8
CUGGUGUGAGGAUAUCAGGACACGUACGCGGGCAUGUCAAAUGAGAAGGCACAUGAGGAUCACCCAUGUGGGAC | 29.7 | 41.6 |  | 
CACGGAUAGUAGAAGGGUGACAUGAGGAUCACCCAUGUACACAUGCGUAUUAAAGUAUGUGAUACACAGGAUAUACUAUCCGUG |  |  | 76.3 | 321
GCGUCAGAAUUAAUUGUGACAGGCAGAAGGCCAUAUUUCAUGUCAGACAUGAGGAUCACCCAUGUGGAGGAUAUGCAGUUACAC | 43.4 | 98.7 |  | 
GAAUAAUUGAUCCAAUUUAACUACAUGAGGAUCACCCAUGUGCAGGAUAUCGUAAUAUUUAAUUACGAGAAGGGCAAGAACGGU | 366 | 516 |  | 
AAUGAGACCGCAGGAUAUCCACAUGAGGAUCACCCAUGUUCUCAGGUCGGAAGCACGACCUGCGAGGAGAAGGGCGACCUCAUA |  |  | 715 | 36.5
AAAAAGUGAGGAUAUACAUGAGGAUCACCCAUGUUAAAAAAGGAAAAAAAAAAAAAAUGUAGAAGGCGCAAAAA | 45.3 | 44 |  | 
GAGUUAUCAGGAUAUACAUGAGGAUCACCCAUGUCGAUCAAUCCCGUGGGAACGCACUGUAGAAGGGAUGUAGU | 32.5 | 33 |  | 
CGUUGGUUAGGAUAUGCCCUCCUGGUGGGAAGGCCGGGUGGGUAGAAGGGACAUGAGGAUCACCCAUGUAUGGA | 72.3 | 26.8 |  | 
CUAUCGAGGUCACUCGUUAUCACACCAGAAGGGACGGAGGCACAUGAGGAUCACCCAUGUCCUAGUCAGGAUAUGGGUGAGUAG |  |  | 25.6 | 5.16
AUUUCGACCACAGGAUAUGUUUGACCGAUACUUACAGAAGGGUGGUCCACGCGCACAAGCACAUGAGGAUCACCCAUGUAACGA |  |  | 20.1 | 60.7
GUUGUCUAUGUAGGAUAUGCGAGGCGAGCCUAAGCAGAAGGACAUGAGGAUCACCCAUGUAUUGCGGUCUGCGUUCAGAUCGCU | 38.1 | 141 |  | 
CCUAGUUGGUAAGGAUAUCCUACACUAUUCUGACCCGUGCAAGCUACAUGAGGAUCACCCAUGUGGGAGAAGGUGCGUCAACAU | 10.1 | 10.2 |  | 
GGUAUGGACAGAGGAUAUACCGAUAGGAGAUACUAUCGACUAUUCCUCACAUGAGGAUCACCCAUGUAGAAGGCUGUCCAUACG | 17 | 65.5 |  | 
AGUAAGAUGCAGAAGGUGUCAGCGAGAGCUGCGACAUGAGGAUCACCCAUGUACCGGUGACGGUACAAGGAUAUGCAUCUUACA |  |  | 882 | 360
AUGCGGUCAGGAUAUGCAUGGCGGGACUUGCGUCGUGGCGUGGAGAAGGGACAUGAGGAUCACCCAUGUGGAGG | 108 | 87 |  | 
AACCUGAUAGUGAGGAUAUCGGCGACGACAAGUCACGAGAAGGCACAUGAGGAUCACCCAUGUGAUAAAAUAAA | 20.4 | 42.1 |  | 
UUAAAUCGAAACAUGAGGAUCACCCAUGUGUUGUAAUUAAUAUAGGAUAUGUGUAUACUUUUAUAAUAGAAGGAUGAUAAUACU |  |  | 17.4 | 12.1
AGGUAAGACUUAAUUGUGCUGGUGAGAAGGCAAAUGGUUGUGACCAACAUGAGGAUCACCCAUGUUGAGGAUAUCAUCGGUAUC | 86.2 | 361 |  | 
